# Results taken from publication PMC5943194 (Environmental science and pollution research international, 2017).
# “Also recorded” adds a separate entry of the source.
# Columns and labels:
# ER = details: ref Hamers et al. 2011; cited from earlier work
# AR = details: ref Hamers et al. 2011; cited from earlier work
# [1] = tested on: ER target gene TFF1 mRNA in MCF-7 cells; experiment: Modulation of E2-induced TFF1 mRNA in MCF-7 cells; assay type: cell-based, human; details: 25 μM, 24 h, co-exposure with E2
# Procedure, shortened: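 MCF-7 cells (passages 15–18) in phenol red-free DMEM/F12 with 5% charcoal/dextran FBS were co-exposed for 24 h to test compound (25 μM) plus E2 (5 pM). TFF1 mRNA was measured by qRT-PCR: RT 50°C 20 min, 95°C 15 min, then 40 cycles of 95°C 15 s/60°C 60 s. PBGD was the reference gene, with comparative Ct analysis. Three independent experiments, n=6.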
# [2] = tested on: AR target gene PSA mRNA in LNCaP cells; experiment: Suppression of DHT-induced PSA mRNA in LNCaP cells; assay type: cell-based, human; details: 25 μM, 24-h co-exposure to 1 nM DHT
# Procedure, shortened: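 LNCaP cells (passages 4–6) were grown in RPMI-1640 with 10% FBS, then moved to phenol red-free RPMI-1640 with 5% dextran/charcoal-treated serum. After 24 h in fresh medium they were co-treated for 24 h with test compound and DHT (1 nM). PSA mRNA was measured by qRT-PCR (PBGD reference, comparative Ct) and expressed relative to DHT alone. Three independent experiments, n=6.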
# estrogen receptor (ER) [3] = biological target: T1, estrogen receptor (ER) (Homo sapiens, UniProt P03372); experiment: ER-CALUX assay, ER-antagonistic activity, co-exposure with E2; assay type: cell-based; details: T47D.Luc cells, 24 h; for ER-antagonistic Response at 25 μM (% of E2 response): in the presence of E2 (5 pM); for Modulation of E2-dependent induction of luciferase activity, in words: combined exposure with E2 (5 pM)
# Procedure, shortened: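 ER-CALUX in T47D.Luc cells (passages 22–25) kept in phenol red-free DMEM/F12 with 5% charcoal/dextran FBS. Test compound in DMSO was co-exposed with E2 (5 pM) for 24 h, then cells were lysed at pH 7.8 and luciferase read. IC25/IC50 are concentrations inhibiting E2-induced luciferase by 25/50%, calculated from full dose-response curves. Three independent experiments in triplicate.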
# estrogen receptor (ER) [4] = biological target: T1, estrogen receptor (ER); experiment: ER-CALUX assay, ER-agonistic activity; assay type: cell-based; details: T47D.Luc cells, 24 h; for ER-agonistic Response at 10 μM (% of E2max): relative to E2 (15 pM)
# Procedure, shortened: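 T47D.Luc cells (passages 22–25) stably carry pEREtataLuc and were exposed in phenol red-free DMEM/F12 with 5% charcoal/dextran FBS. Cells were seeded at 20,000 cells/cm2 and dosed 24 h later with test compound in DMSO for 24 h. They were then lysed (10 mM Tris, 2 mM DTT, 2 mM EGTA, pH 7.8) and luciferase measured. RLU minus DMSO control gave fold induction relative to E2 (15 pM) maximum.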
# [5] = tested on: all cell lines (T47D.Luc, MCF-7, LNCaP, HepaRG); experiment: Cytotoxicity, neutral red assay; assay type: cell-based, human; details: up to 25 μM concentration
# [6] = tested on: CAR-dependent CYP2B6 mRNA in HepaRG cells; experiment: CAR-agonistic response: induction of CYP2B6 mRNA in differentiated HepaRG cells; assay type: cell-based, human; details: CYP2B6 mRNA, HepaRG, 24 h, relative to PB (2 mM)
# Procedure, shortened: (§1)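 Differentiated HepaRG cells (passages 7–9) were grown 14 days in growth medium, then 14 days in differentiation medium, and returned to growth medium 3 days before a 24 h exposure to test compound (0.01–25 μM). CYP2B6 and CYP3A4 mRNA were measured by qRT-PCR (PBGD reference, comparative Ct) relative to PB (2 mM) and RIF (50 μM), respectively. EC25/EC50 were taken from dose-response curves.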
# [7] = tested on: CYP2B6 mRNA (CAR-dependent); experiment: as above; assay type: cell-based, human; details: human, differentiated HepaRG cells
# Procedure, shortened: as §1
# RyRs = details: ref Pessah et al. 2009; cited from earlier work
# [8] = tested on: PXR-dependent CYP3A4 mRNA in HepaRG cells; experiment: PXR-agonistic response: induction of CYP3A4 mRNA in differentiated HepaRG cells; assay type: cell-based, human; details: 24 h
# Procedure, shortened: as §1
# [9] = tested on: ER target gene TFF1 mRNA in MCF-7 cells; experiment: Induction of TFF1 mRNA in MCF-7 cells; assay type: cell-based, human; details: 25 μM, 24 h
# Procedure, shortened: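 MCF-7 cells (passages 15–18) were moved to phenol red-free DMEM/F12 with 5% charcoal/dextran FBS and 1% non-essential amino acids. After 24 h in fresh medium they were treated for 24 h with 25 μM test compound. TFF1 mRNA was quantified by one-step qRT-PCR (PBGD reference, comparative Ct) and expressed relative to maximal induction by E2 (15 pM). Three independent experiments, n=6.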
# [10] = CYP3A4 mRNA, relative to RIF (50 μM)
# T1 sequence (P03372 whole entry): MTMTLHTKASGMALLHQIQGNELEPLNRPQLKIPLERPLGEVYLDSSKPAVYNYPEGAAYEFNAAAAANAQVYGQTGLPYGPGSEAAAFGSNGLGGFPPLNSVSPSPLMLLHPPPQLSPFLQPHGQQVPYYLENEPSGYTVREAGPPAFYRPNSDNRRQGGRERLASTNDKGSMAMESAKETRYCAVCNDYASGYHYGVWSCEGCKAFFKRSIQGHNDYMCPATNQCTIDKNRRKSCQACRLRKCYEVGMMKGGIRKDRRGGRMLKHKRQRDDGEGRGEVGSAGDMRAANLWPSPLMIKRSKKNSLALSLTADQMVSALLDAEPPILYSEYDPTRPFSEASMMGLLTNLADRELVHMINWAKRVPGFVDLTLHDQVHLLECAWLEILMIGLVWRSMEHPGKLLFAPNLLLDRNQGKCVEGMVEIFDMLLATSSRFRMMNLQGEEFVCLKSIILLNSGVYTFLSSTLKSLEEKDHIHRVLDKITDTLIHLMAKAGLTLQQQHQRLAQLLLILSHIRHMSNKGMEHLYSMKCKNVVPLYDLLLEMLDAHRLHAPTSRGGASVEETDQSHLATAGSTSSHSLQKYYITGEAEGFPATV
Compound,"ER activity in luciferase reporter gene assays, in words (ER)","AR activity in luciferase reporter gene assays, in words (AR)","Effect on E2-induced TFF1 gene expression, in words [1]","Antiandrogenic activity (suppression of DHT-induced PSA mRNA), in words [2]",ER-antagonistic Response at 25 μM (% of E2 response) (estrogen receptor (ER) [3]),"ER-mediated activity (induction of luciferase), in words (estrogen receptor (ER) [4])",ER-agonistic Response at 10 μM (% of E2max) (estrogen receptor (ER) [4]),Cytotoxicity [5],CAR-agonistic Maximum response at 5 μM (% of PB max) [6],CAR-agonistic response EC25 [6],EC50 at 24 h [7],"Activity towards RyR, in words (RyRs)","Modulation of E2-dependent induction of luciferase activity, in words (estrogen receptor (ER) [3])","PXR-agonistic Maximum response at 25 μM (% of RIF max) [8, 10]","Estrogenicity (TFF1 mRNA induction), in words [9]","PXR-dependent CYP3A4 mRNA induction, in words [8]","PXR-agonistic response EC25 [8, 10]"
"Clc1ccc(Cl)c(-c2c(Cl)ccc(Cl)c2Cl)c1Cl (racemic) [(±)-PCB 136, 2,2',3,3',6,6'-hexachlorobiphenyl]",ER-agonistic,AR-antagonistic,significantly potentiated the E2-induced TFF1 gene expression,significant antiandrogenic activity,81 % of E2 response,intermediate effect,63 % of E2max,no cytotoxicity was observed,,,,,,,,,
"Clc1ccc(Cl)c(-c2c(Cl)ccc(Cl)c2Cl)c1Cl [(+)-PCB 136, 2,2',3,3',6,6'-hexachlorobiphenyl]",,,significantly potentiated the E2-induced TFF1 gene expression,,123 % of E2 response,estrogenic; also recorded: strong ER-mediated activity,89 % of E2max,,38 % of PB max,1.0 µM,6.6 µM,no significant activity towards the RyR,slightly potentiated E2-dependent induction of luciferase activity,17 % of RIF max,relatively high estrogenicity,,
"Clc1ccc(Cl)c(-c2c(Cl)ccc(Cl)c2Cl)c1Cl [(−)-PCB 136, 2,2',3,3',6,6'-hexachlorobiphenyl]",,,inactive,,27 % of E2 response,did not induce a significant increase of luciferase activity,27 % of E2max,,51 % of PB max,0.7 µM,,activate RyRs,"exhibited antiestrogenic effects, especially at higher concentrations",38 % of RIF max,,significantly more potent inducer of PXR activity than (+)-PCB 136; also recorded: significantly more potent inducer of CYP3A4 mRNA than (+)-PCB 136,7.4 µM
